According to paper PMC4127403 (Analytical chemistry, 2012):

How the values were obtained:
[1] = target: aequorin (AEQ), cysteine-free mutant (Aequorea victoria, UniProt P07164, C152S/C159S/C187S); assay: AEQ bioluminescence inhibition assay; format: biochemical; settings: for effect on bioluminescence emission of AEQ: 5.0 × 10^–10 M coelenterazine, 2 h incubation; for expected suitability for the inhibition assay: speculated, compounds not available, test planned
[2] = test system: aequorin (AEQ); assay: AEQ bioluminescence inhibition assay in spiked human serum; format: biochemical, Aequorea victoria
Method in brief: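 Cysteine-free apoaequorin was expressed in E. coli, secreted, and purified by DEAE and butyl HIC to >95% purity. Human serum was spiked with test compound standards in DMSO (90 μL serum + 10 μL standard). 20 μL of this was added to 80 μL 1.21 × 10−7 M apoAEQ in Buffer A with 5.0 × 10−10 M final coelenterazine, in triplicate, held 2 h at 4 °C. Ca2+/Tris pH 7.5 injection triggered light, collected for 6 s.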

[3] = test system: aequorin (AEQ); assay: AEQ bioluminescence inhibition assay in spiked tap water; format: biochemical, Aequorea victoria
Method in brief: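 Tap water was spiked with test compound standards prepared in DMSO. Same conditions as the buffer assay: 20 μL sample into 80 μL 1.21 × 10−7 M apoAEQ (30 mM Tris/HCl pH 7.5, 2 mM EDTA), 5.0 × 10−10 M final coelenterazine, triplicates, 2 h at 4 °C. Light was triggered with 100 μL 100 mM Tris/HCl pH 7.5, 100 mM CaCl2 and read for 6 s.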

[4] = test system: aequorin (AEQ); assay: Effect of OH-PCB on AEQ; format: biochemical, Aequorea victoria; settings: initial experiments with apoaequorin and coelenterazine
Method in brief: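 ApoAEQ stock was diluted to 1.21 × 10−7 M in 30 mM Tris/HCl pH 7.5, 2 mM EDTA and charged with three-fold molar excess coelenterazine, 4 °C, 18 h. Aequorin was then mixed with test compound in DMSO at 10% or 20% v/v, with DMSO-only and buffer controls. A 10 μL portion was triggered with 50 μL 100 mM Tris/HCl pH 7.5, 100 mM CaCl2 and read on a tube luminometer.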

[5] = test system: aequorin (AEQ); assay: Selectivity studies of the AEQ inhibition assay; format: biochemical, Aequorea victoria; settings: 1.0 × 10^−4 M compound, 5.0 × 10^−10 M coelenterazine
Method in brief: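 Selectivity used the optimized inhibition format with various organic compounds dissolved in DMSO. 1.21 × 10−7 M apoAEQ was incubated with 1.0 × 10−4 M compound and 5.0 × 10−10 M coelenterazine, 2 h at 4 °C. Light was triggered by Ca2+ (100 mM CaCl2, 100 mM Tris/HCl pH 7.5) and collected for 6 s. Values are the mean of three measurements ± 1 standard deviation.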

[6] = cited from earlier work
[7] = fetal rat plasma and brain; cited from earlier work
[8] = target: apoaequorin (apoAEQ) (Aequorea victoria, UniProt P07164, C152S/C159S/C187S); assay: Coelenterazine dose-response curve - EC50 determination; format: biochemical
Chain of apoaequorin (apoAEQ) (P07164 8-196 C152S/C159S/C187S): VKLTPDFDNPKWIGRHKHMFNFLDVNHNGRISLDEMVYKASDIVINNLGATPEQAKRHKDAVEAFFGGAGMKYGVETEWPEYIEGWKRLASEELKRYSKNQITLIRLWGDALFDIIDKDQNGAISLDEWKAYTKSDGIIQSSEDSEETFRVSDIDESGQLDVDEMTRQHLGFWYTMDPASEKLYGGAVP

Chain of aequorin (AEQ), cysteine-free mutant (P07164 8-196 C152S/C159S/C187S): as above

`Oc1ccccc1-c1cc(Cl)c(Cl)c(Cl)c1Cl` [2 hydroxy-2',3',4',5'-tetrachlorobiphenyl] showed an IC50 [1] of 1.33 µM.

With `Oc1cccc(-c2cc(Cl)ccc2Cl)c1O` [2,3-dihydroxy-2',5'-dichlorobiphenyl] the IC50 [1] was 1380 µM.

With `Oc1cccc(-c2ccc(Cl)c(Cl)c2)c1O` [2,3-dihydroxy-3',4'-dichlorobiphenyl] the IC50 [1] was 550 µM.

For `Oc1ccc(Cl)cc1-c1cc(Cl)c(Cl)c(Cl)c1Cl` [2-hydroxy-2',3',4',5,5'-pentachlorobiphenyl], the “detection limit in serum” value [2] was 5.02 µM, the “detection limit in tap water” value [3] was 132 nM and the “decrease of AEQ bioluminescence activity” value [4] was 99%. The IC50 [1] was 0.097 µM, the detection limit ([1]; 5.0 × 10^−10 M coelenterazine, buffer) was 33 nM and the “detection limit in buffer containing HSA” value ([1]; buffer containing HSA (data not shown)) was 3.45 µM.

`Oc1c(Cl)ccc(Cl)c1-c1cc(Cl)c(Cl)cc1Cl` [2-hydroxy-2',3,4',5',6-pentachlorobiphenyl] gave an IC50 [1] of 0.028 µM and a detection limit ([1]; best detection limit of the assay (abstract)) of 11 nM.

With `Oc1ccccc1-c1c(Cl)cc(Cl)cc1Cl` [2-hydroxy-2',4',6'-trichlorobiphenyl] the IC50 [1] was 155 µM.

For `Oc1ccc(-c2ccc(Cl)c(Cl)c2)cc1O` [3,4-dihydroxy-3',4'-dichlorobiphenyl], the IC50 [1] was over 2000 µM and the “effect on bioluminescence emission of AEQ” value (“effect … of AEQ” below) [1] was “did not produce a decrease in the bioluminescence emission of AEQ”.

In the case of `O=C(O)c1cccc(Cl)c1` [3-chloro-benzoic acid], the “effect on bioluminescence generated by AEQ” value (“effect … by AEQ” for short) [5] is reported as “do not decrease the bioluminescence”.

In the case of `Oc1cccc(-c2ccc(Cl)cc2)c1` [3-hydroxy-4'-chlorobiphenyl], the IC50 [1] is reported as over 2000 µM and the “effect … of AEQ” value [1] is reported as “did not produce a decrease in the bioluminescence emission of AEQ”.

With `Oc1ccc(-c2cc(Cl)c(Cl)c(Cl)c2Cl)cc1Cl` [4-hydroxy-2',3,3',4',5'-pentachlorobiphenyl] the IC50 [1] was 2.28 µM and the “effect … of AEQ” value [1] was “greatly inhibited aequorin bioluminescence”.

Work on `Oc1c(Cl)cc(-c2ccc(Cl)cc2Cl)cc1Cl` [4-hydroxy-2',3,4',5-tetrachlorobiphenyl] yielded an IC50 [1] of 17.5 µM.

In the case of `Oc1c(Cl)cc(-c2ccccc2Cl)cc1Cl` [4-hydroxy-2',3,5-trichlorobiphenyl], the IC50 [1] is reported as 290 µM.

`Oc1ccc(-c2c(Cl)cc(Cl)cc2Cl)cc1` [4-hydroxy-2',4',6'-trichlorobiphenyl] showed an IC50 [1] of 15.4 µM.

With `Oc1ccc(-c2cc(Cl)ccc2Cl)cc1` [4-hydroxy-2',5'-dichlorobiphenyl] the IC50 [1] was 138 µM.

For `Oc1ccc(-c2c(Cl)c(Cl)cc(Cl)c2Cl)c(Cl)c1` [4-hydroxy-2,2',3',5',6'-pentachlorobiphenyl], the IC50 [1] was 9.77 µM and the “effect … of AEQ” value [1] was “greatly inhibited aequorin bioluminescence”.

In the case of `Oc1c(Cl)cc(-c2cc(Cl)c(Cl)cc2Cl)c(Cl)c1Cl` [4-hydroxy-2,2',3,4',5,5'-hexachlorobiphenyl], the “estrogenic activity” value [6] is listed as “anti-estrogenic” and the “expected suitability for the inhibition assay” value [1] is listed as “would be suitable for this inhibition assay”.

In the case of `Oc1c(Cl)cc(-c2ccc(Cl)c(Cl)c2)c(Cl)c1Cl` [4-hydroxy-2,3,3',4',5-pentachlorobiphenyl], the “estrogenic activity” value [6] is listed as “weakly estrogenic”, the “levels of thyroxine after exposure” value [7] is listed as “lower levels of thyroxine” and the “expected suitability for the inhibition assay” value [1] is listed as “would be suitable for this inhibition assay”.

In the case of `Oc1c(Cl)cc(-c2ccc(Cl)c(Cl)c2)cc1Cl` [4-hydroxy-3,3',4',5-tetrachlorobiphenyl], the IC50 [1] is reported as 130 µM and the “effect … of AEQ” value [1] is reported as “only a small alteration of the bioluminescence signal”.

With `NC12CC3CC(CC(C3)C1)C2` [amantadine] the “effect … by AEQ” value [5] was “do not decrease the bioluminescence”.

With `Oc1ccc(Cc2nc3c(Cc4ccccc4)nc(-c4ccc(O)cc4)cn3c2O)cc1` [coelenterazine] the EC50 [8] was 0.0618 µM.

For `CN1CCC[C@H]1c1cccnc1` [nicotine], the “effect … by AEQ” value [5] was “do not decrease the bioluminescence”.
